In brackets after ≈: the same amount, converted by molar mass.
Legend:
P. falciparum (W2) = experiment: in vitro antimalarial activity, plasmodial LDH; assay type: cell-based, Plasmodium falciparum; details: Plasmodium falciparum, W2, 72 h, read-out: P. falciparum (W2) IC50, CQ-resistant W2 strain, 72 h
Outline: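 P. falciparum-infected erythrocytes (2% parasitemia, 2% hematocrit) in RPMI 1640 with 10% human serum and 60 μg/mL amikacin. Exposed to test compound dilutions for 72 h at 37 °C under 90% N2/5% O2/5% CO2. LDH measured with Malstat reagent (30 min, room temperature), then NBT/PES for 1 h in the dark, stopped with 5% acetic acid, read at 650 nm. IC50 from dose-response curves.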

C. albicans ATCC90028 = experiment: in vitro antifungal activity; assay type: cell-based, Candida albicans; details: Candida albicans; for IC50: ATCC90028, read-out: C. albicans IC50; for MFC: ATCC90028, read-out: C. albicans MFC; for MIC: ATCC90028, read-out: C. albicans MIC
Outline: (§1)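 Modified NCCLS broth method in Sabouraud dextrose. Inoculum set by OD630 to 1.5 × 10^3 CFU/mL. Test compound serially diluted in 20% DMSO/saline, duplicate wells, up to 20 μg/mL. Incubated 70–74 h at 35 °C; 530 nm read before and after. IC50 is 50% growth inhibition; MIC is no detectable growth. MFC from clear wells subcultured on agar. Amphotericin B control.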

[1] = test system: L. donovani promastigotes; experiment: in vitro antileishmanial activity, alamarBlue assay; assay type: cell-based, Leishmania donovani; details: 48 h; for IC50: read-out: L. donovani IC50, promastigotes, 48 h
C. neoformans ATCC90113 = experiment: in vitro antifungal activity; assay type: cell-based, Cryptococcus neoformans; details: Cryptococcus neoformans; for IC50: ATCC90113, read-out: C. neoformans IC50; for MFC: ATCC90113, read-out: C. neoformans MFC; for MIC: ATCC90113, read-out: C. neoformans MIC
Outline: as §1

A. fumigatus ATCC 90906 = experiment: in vitro antifungal activity; assay type: cell-based, Aspergillus fumigatus; details: Aspergillus fumigatus; for IC50: ATCC90906, read-out: A. fumigatus IC50; for MFC: ATCC90906, read-out: A. fumigatus MFC; for MIC: ATCC90906, read-out: A. fumigatus MIC
Outline: as §1

SA (ATCC29213) = experiment: in vitro antibacterial activity; assay type: cell-based; details: Staphylococcus aureus; for IC50: ATCC29213, read-out: IC50 (concentration that affords 50% growth inhibition), SA; for MBC: ATCC29213, read-out: MBC (minimum bactericidal concentration), SA; for MIC: ATCC29213, read-out: MIC, SA
Outline: (§2)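 Test compound serially diluted in 20% DMSO/saline and plated in duplicate, up to 20 μg/mL. Inoculum in cation-adjusted Mueller–Hinton broth, pH 7.3, set by OD630 to 5 × 10^5 CFU/mL. Incubated 16–20 h at 35 °C; 530 nm read before and after. IC50 is 50% growth inhibition; MIC is no detectable growth. MBC from clear wells subcultured on agar. Ciprofloxacin control.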

[2] = test system: M. intracellulare (ATCC23068); experiment: in vitro antibacterial activity, modified alamarBlue procedure; assay type: cell-based, Mycobacterium intracellulare; details: Mycobacterium intracellulare; for IC50: ATCC23068, read-out: IC50 (concentration that affords 50% growth inhibition), M. intracellulare; for MBC: ATCC23068, read-out: MBC (minimum bactericidal concentration), M. intracellulare; for MIC: ATCC23068, read-out: MIC, M. intracellulare
Outline: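 Modified alamarBlue microplate method. Test compound serially diluted in 20% DMSO/saline, duplicate wells, up to 20 μg/mL. Inoculum 2.0 × 10^6 CFU/mL in Middlebrook 7H9 with OADC, pH 7.3, containing 5% alamarBlue. Incubated 70–74 h at 37 °C, 10% CO2; fluorescence 544ex/590em read before and after. MIC: no blue-to-pink change. MBC by subculturing blue wells on agar. Ciprofloxacin control.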

MRSA (ATCC33591) = experiment: in vitro antibacterial activity; assay type: cell-based, methicillin-resistant Staphylococcus aureus; details: Staphylococcus aureus, ATCC33591|MRSA, read-out: MIC, MRSA
Outline: as §2

P. falciparum (D6) = experiment: in vitro antimalarial activity, plasmodial LDH; assay type: cell-based, Plasmodium falciparum; details: Plasmodium falciparum, D6, 72 h, read-out: P. falciparum (D6) IC50
[3] = test system: SK-MEL, KB, BT-549, SK-OV-3, VERO and LLC-PK1 cells; experiment: cytotoxicity, neutral red uptake assay; assay type: cell-based, mammalian; details: highest test concentration 4760 ng/mL
Outline: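 Cells seeded at 25 000/well and allowed 24 h to reach confluence. Test compound was then added and incubated 48 h. Viable cells were counted by a modified neutral red uptake method. The panel was four human cancer lines and two noncancerous mammalian kidney lines. Doxorubicin served as positive control and DMSO as negative control.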

| SMILES | IC50 (P. falciparum (W2)) [µg/mL] | IC50 (C. albicans ATCC90028) [µg/mL] | MFC (C. albicans ATCC90028) [µg/mL] | MIC (C. albicans ATCC90028) [µg/mL] | IC50 (C. neoformans ATCC90113) [µg/mL] | MFC (C. neoformans ATCC90113) [µg/mL] | MIC (C. neoformans ATCC90113) [µg/mL] | IC50 (A. fumigatus ATCC 90906) [µg/mL] | MFC (A. fumigatus ATCC 90906) [µg/mL] | MIC (A. fumigatus ATCC 90906) [µg/mL] | IC50 (SA (ATCC29213)) [µg/mL] | MBC (SA (ATCC29213)) [µg/mL] | MIC (SA (ATCC29213)) [µg/mL] | IC50 [2] [µg/mL] | MBC [2] [µg/mL] | MIC [2] [µg/mL] | MIC (MRSA (ATCC33591)) [µg/mL] | IC50 (P. falciparum (D6)) [µg/mL] | cytotoxicity CTX [3] | further results |
| --- | --- | --- | --- | --- | --- | --- | --- | --- | --- | --- | --- | --- | --- | --- | --- | --- | --- | --- | --- | --- |
| C[C@@H]1CC[C@H]2[C@@H](C)C(=O)O[C@@H]3O[C@@]4(C)CC[C@@H]1[C@]32OO4 [ART, artemisinin, reference compound] | 0.009 (≈ 0.0319 µM) | – | – | – | – | – | – | – | – | – | – | – | – | – | – | – | – | – | – | – |
| C[C@@H]1[C@H](O)[C@@H](C)/C=C/C=C/C=C/C=C/C=C/C=C/C=C/[C@H](O[C@@H]2O[C@H](C)[C@@H](O)[C@H](N)[C@@H]2O)C[C@@H]2O[C@](O)(C[C@@H](O)C[C@@H](O)[C@H](O)CC[C@@H](O)C[C@@H](O)CC(=O)O[C@H]1C)C[C@H](O)[C@H]2C(=O)O [amphotericin B (AMP), amphotericin B, reference compound] | – | 0.17 (≈ 0.184 µM) | 1.25 (≈ 1.35 µM) | 0.63 (≈ 0.682 µM) | 0.3 (≈ 0.325 µM) | 0.63 (≈ 0.682 µM) | 0.63 (≈ 0.682 µM) | 0.68 (≈ 0.736 µM) | 2.5 (≈ 2.71 µM) | 1.25 (≈ 1.35 µM) | – | – | – | – | – | – | – | – | – | IC50 ([1]; Leishmania donovani): 0.1 µg/mL (≈ 0.108 µM); IC90 ([1]; Leishmania donovani, read-out: L. donovani IC90, promastigotes, 48 h): 0.3 µg/mL (≈ 0.325 µM) |
| O=C(O)c1cn(C2CC2)c2cc(N3CCNCC3)c(F)cc2c1=O [ciprofloxacin, reference compound] | – | – | – | – | – | – | – | – | – | – | 0.13 (≈ 0.392 µM) | 1 (≈ 3.02 µM) | 0.5 (≈ 1.51 µM) | 0.28 (≈ 0.845 µM) | 1 (≈ 3.02 µM) | 0.5 (≈ 1.51 µM) | 0.25 (≈ 0.754 µM) | – | – | – |
| CCCCOc1c(OC)cc(NC(C)CCCN)c2nc(C(C)(C)C)ccc12 (stereo not shown) [compound 45, N^4-(5-Butoxy-2-tert-butyl-6-methoxyquinolin-8-yl)pentane-1,4-diamine] | 3.3 (≈ 8.51 µM) | > 20 | > 20 | > 20 | > 20 | > 20 | > 20 | > 20 | > 20 | > 20 | > 20 | > 20 | > 20 | > 20 | > 20 | > 20 | > 20 | > 4.76 | NC (NC, not cytotoxic up to 4760 ng/mL (4.76 μg/mL)) | – |
| CCCCOc1c(OC)cc(NC(C)CCCNC(=O)C(N)CCCCN)c2nc(C(C)(C)C)ccc12 (stereo not shown) [compound 90, 2,6-Diamino-N-(4-(5-butoxy-2-tert-butyl-6-methoxyquinolin-8-ylamino)pentyl)-hexanamide] | 2.9 (≈ 5.62 µM) | > 20 | > 20 | > 20 | > 20 | > 20 | > 20 | > 20 | > 20 | > 20 | > 20 | > 20 | > 20 | > 20 | > 20 | > 20 | > 20 | 4.7 (≈ 9.11 µM) | NC (NC, not cytotoxic up to 4760 ng/mL (4.76 μg/mL)) | – |
| CCCCOc1c(OC)cc(NC(C)CCCNC(=O)C(N)CCCN)c2nc(C(C)(C)C)ccc12 (stereo not shown) [compound 91, 2,5-Diamino-N-(4-(5-butoxy-2-tert-butyl-6-methoxyquinolin-8-ylamino)pentyl)-pentanamide] | 1.3 (≈ 2.59 µM) | > 20 | > 20 | > 20 | > 20 | > 20 | > 20 | > 20 | > 20 | > 20 | > 20 | > 20 | > 20 | > 20 | > 20 | > 20 | > 20 | 2.8 (≈ 5.58 µM) | NC (NC, not cytotoxic up to 4760 ng/mL (4.76 μg/mL)) | – |
| CCCCCOc1c(OC)cc(NC(C)CCCNC(=O)C(N)CCCN)c2nc(C(C)(C)C)ccc12 (stereo not shown) [compound 93, 2,5-Diamino-N-(4-(2-tert-butyl-6-methoxy-5-(pentyloxy)quinolin-8-ylamino)-pentyl)pentanamide] | 0.87 (≈ 1.69 µM) | > 20 | > 20 | > 20 | 10.1 (≈ 19.6 µM) | > 20 | > 20 | > 20 | > 20 | > 20 | > 20 | > 20 | > 20 | 8.99 (≈ 17.4 µM) | > 20 | > 20 | > 20 | 1 (≈ 1.94 µM) | NC (NC, not cytotoxic up to 4760 ng/mL (4.76 μg/mL)) | – |
| CCCCCCOc1c(OC)cc(NC(C)CCCNC(=O)C(N)CCCN)c2nc(C(C)(C)C)ccc12 (stereo not shown) [compound 100, 2,5-Diamino-N-(4-(2-tert-butyl-5-(hexyloxy)-6-methoxyquinolin-8-ylamino)-pentyl)pentanamide] | 0.73 (≈ 1.38 µM) | > 20 | > 20 | > 20 | > 20 | > 20 | > 20 | > 20 | > 20 | > 20 | > 20 | > 20 | > 20 | 9.34 (≈ 17.6 µM) | > 20 | > 20 | > 20 | 0.86 (≈ 1.62 µM) | NC (NC, not cytotoxic up to 4760 ng/mL (4.76 μg/mL)) | – |
| CCCCCCOc1c(OC)cc(NC(C)CCCNC(=O)C(N)CCCNC(=N)N)c2nc(C(C)(C)C)ccc12 (stereo not shown) [compound 101, 2-Amino-N-(4-(2-tert-butyl-5-(hexyloxy)-6-methoxyquinolin-8-ylamino)pentyl)-5-guanidinopentanamide] | 0.33 (≈ 0.577 µM) | > 20 | > 20 | > 20 | 14.3 (≈ 25 µM) | > 20 | > 20 | > 20 | > 20 | > 20 | 8.87 (≈ 15.5 µM) | > 20 | > 20 | 18.4 (≈ 32.2 µM) | > 20 | 20 (≈ 35 µM) | > 20 | 0.8 (≈ 1.4 µM) | NC (NC, not cytotoxic up to 4760 ng/mL (4.76 μg/mL)) | – |
| CCCCCCCOc1c(OC)cc(NC(C)CCCNC(=O)C(N)CCCCN)c2nc(C(C)(C)C)ccc12 (stereo not shown) [compound 109, 2,6-Diamino-N-(4-(2-tert-butyl-5-(heptyloxy)-6-methoxyquinolin-8-ylamino)-pentyl)hexanamide] | 0.68 (≈ 1.22 µM) | > 20 | > 20 | > 20 | > 20 | > 20 | > 20 | > 20 | > 20 | > 20 | > 20 | > 20 | > 20 | > 20 | > 20 | > 20 | > 20 | 0.8 (≈ 1.43 µM) | NC (NC, not cytotoxic up to 4760 ng/mL (4.76 μg/mL)) | – |
| N=C(N)c1ccc(OCCCCCOc2ccc(C(=N)N)cc2)cc1 [pentamidine, reference compound] | – | – | – | – | – | – | – | – | – | – | – | – | – | – | – | – | – | – | – | IC50 ([1]; Leishmania donovani): 1.4 µg/mL (≈ 4.11 µM); L. donovani IC50 ([1]; promastigotes): 1.1 µg/mL |
